Measurements taken from ChEMBL document CHEMBL1122320, “1H-2-benzopyran-1-one derivatives, microbial products with pharmacological activity. Relationship between structure and activity in 6-[[1(S)-(3(S),4- dihydro-8-hydroxy-1-oxo-1H-2-benzopyran-3-yl)-3-methylbutyl]-amino]-4(S), 5(S)-dihydroxy-6-oxo-3(S)-ammoniohexanoate” (J Med Chem, 1983).

Key:
Rattus norvegicus [1] = assay: Gastroprotective activity on stress-induced ulcers in male Wistar rats at 50 mg/kg upon intraperitoneal administration; assay type: functional
Procedure, shortened: (§1)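 Rats (160-180 g) fasted 24 h, given test compound ip in physiological saline; saline-only controls. After 1 h, restrained in net cage and immersed to xiphisternum in 21 °C water bath for 6 h, then killed and stomachs opened along greater curvature. Hemorrhagic ulceration scored 0-3; % protection = 100 − (treated total rating/saline rating)×100. Five rats per dose.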

Rattus norvegicus [2] = assay: Gastroprotective activity on stress-induced ulcers in male Wistar rats at 12.5 mg/kg upon intraperitoneal administration; assay type: functional; procedure, shortened: as §1
Rattus norvegicus [3] = assay: Gastroprotective activity on stress-induced ulcers in male Wistar rats at 25 mg/kg upon intraperitoneal administration; assay type: functional; procedure, shortened: as §1
[4] = Lethal dose in mice upon intraperitoneal administration;Value ranges from(131.6-243.4); assay type: toxicity, organism-based; settings: mouse, in vivo, ip
Rattus norvegicus [5] = assay: Gastroprotective activity on stress-induced ulcers in male Wistar rats at 6.25 mg/kg upon intraperitoneal administration; assay type: functional; procedure, shortened: as §1
Rattus norvegicus [6] = assay: Gastroprotective activity on stress-induced ulcers in male Wistar rats at the specified ip dose of 12.5 mg/kg; assay type: functional; settings: route intraperitoneal
Procedure, shortened: (§2)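 Male Wistar rats (160-180 g), food-deprived 24 h, given compound ip in physiological saline; saline-only controls. After 1 h, restrained in net cage and immersed to xiphisternum in 21 °C water for 6 h. Stomachs removed and opened along greater curvature, hemorrhagic ulceration scored 0-3. % protection = 100 − (treated total rating / saline rating)×100. Five rats per dose.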

[7] = Lethal dose in mice upon intraperitoneal administration;Value ranges from(5-9.8); assay type: toxicity, organism-based; settings: mouse, in vivo, ip
Rattus norvegicus [8] = assay: Gastroprotective activity on stress-induced ulcers in male Wistar rats at 6.25 mg/kg upon intraperitoneal administration;the minimum effective dose = 125 ug/kg (protection 66%); assay type: functional; procedure, shortened: as §2

Row | Compound | Protection (Rattus norvegicus [1]) | Protection (Rattus norvegicus [2]) | Protection (Rattus norvegicus [3]) | LD50 [4] | Protection (Rattus norvegicus [5]) | Protection (Rattus norvegicus [6]) | LD50 [7] | Protection (Rattus norvegicus [8])
1 | CC(C)CC(NC(=O)C(O)C(O)C(N)CC(=O)O)C(O)Cc1cccc(O)c1C(=O)[O-].[Na+] (centres undefined) | 50% | 16% | 50% |  |  |  |  | 
2 | CC(C)CC(N)C1Cc2cccc(O)c2C(=O)O1.Cl (centres undefined) | 33% | 16% | 33% |  |  |  |  | 
3 | CC(=O)NC1CC(=O)OC1C(O)C(=O)NC(CC(C)C)C1Cc2cccc(O)c2C(=O)O1 (centres undefined) | 66% | 16% | 33% |  |  |  |  | 
4 | CC(C)C[C@H](NC(=O)[C@@H](O)[C@@H](O)[C@@H](N)CC(=O)O)[C@@H]1Cc2cccc(O)c2C(=O)O1 | 100% | 76% | 100% | 179 mg/kg | 56% |  |  | 
5 | CC(C)CC(NC(=O)C(O)C1C=CC(=O)O1)C1Cc2cccc(O)c2C(=O)O1 (centres undefined) | 33% | 0% | 16% |  |  |  |  | 
6 | CC(=O)NC1CC(=O)OC1C(OC(C)=O)C(=O)NC(CC(C)C)C1Cc2cccc(OC(C)=O)c2C(=O)O1 (centres undefined) | 16% | 0% | 0% |  |  |  |  | 
7 | CC(C)CC(NC(=O)C(O)C1OC(=O)CC1N)C1Cc2cccc(O)c2C(=O)O1 (centres undefined) | 83% | 76% | 76% |  | 17% |  |  | 
8 | NC(CC(=O)O)C(O)C(O)C(=O)[O-].[Na+] (centres undefined) | 43% | 0% | 23% |  |  |  |  | 
9 | CC(C)CC(NC(=O)C(O)C(O)C(N)CC(N)=O)C1Cc2cccc(O)c2C(=O)O1.Cl (centres undefined) | 100% |  | 100% |  |  | 100% | 7 mg/kg | 100%
10 | COc1cccc2c1C(=O)OC(C(CC(C)C)NC(=O)C(O)C(O)C(N)CC(=O)O)C2 (centres undefined) | 83% | 66% | 83% |  | 50% |  |  | 
11 | CC(=O)NC1CC(=O)OC1C(OC(C)=O)C(=O)NC(CC(C)C)C1Cc2cccc(O)c2C(=O)O1 (centres undefined) | 16% | 0% | 16% |  |  |  |  | 
